Several values for one entry are separate records, joined by “and”; a condition that tells them apart may be missing. Equal entries are not always repeated.
Assays:
LPS from E. coli = assay: LPS inactivation by PMB in plasma, LAL test; type: biochemical, Escherichia coli; conditions: 5 ng/ml LPS from E. coli, fresh human heparinized plasma, 60 min 37℃
How it was run: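 Fresh human heparinized plasma spiked with E. coli LPS (5 or 0.5 ng/ml) was incubated with test compound at 0, 10, 100, 250, 500 and 1000 ng/ml for 60 min at 37℃ in pyrogen-free glass vials. Endotoxin activity was read by kinetic chromogenic LAL test. ENC50 is the concentration reducing activity by 50% relative to LPS-spiked plasma without test compound.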

plasma proteins [1] = type: in vitro ADME, human
How it was run: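 Fresh citrate-anticoagulated plasma from three donors was spiked with 1 µg/ml test compound. Aliquots were centrifuged (10,000 g, 20 min) through ultrafiltration membranes of 10, 30, 50 or 100 kDa MMCO, and filtrates were stored at −20℃. Drug in filtrates was measured by competitive ELISA (detection limit 1 ng/ml; samples diluted into 0–100 ng/ml range). Total protein was measured by automated analyser. The same filtration was run in 0.9% NaCl to check binding to the filter.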

plasma proteins [2] = conditions: assumed value from the literature; cited from earlier work

## Polymyxin B [PMB]
LPS from E. coli
  ENC50 (endotoxin neutralizing concentration): 381 ng/mL and < 400 ng/mL
Plasma proteins [1]; 100 kDa MMCO, citrate plasma, 1 µg/ml PMB, ultrafiltration 10,000 g 20 min, ELISA, mean ± SD n = 3
  PMB % of + control in filtrate: 25 ± 13%
Plasma proteins [1]; membranes with smaller pores than 100 kDa MMCO (10, 30, 50 kDa)
  PMB-content of filtrates compared with a PMB-solution without plasma: < 10%
Plasma proteins [2]
  Plasma protein binding of PMB: up to 90%
